Published values from different studies.
Lines come from different studies, so protocols differ.
Target: Ephrin type-A receptor 8 (EPHA8, Homo sapiens, UniProt P29322)
One construct used (P29322 28-1005): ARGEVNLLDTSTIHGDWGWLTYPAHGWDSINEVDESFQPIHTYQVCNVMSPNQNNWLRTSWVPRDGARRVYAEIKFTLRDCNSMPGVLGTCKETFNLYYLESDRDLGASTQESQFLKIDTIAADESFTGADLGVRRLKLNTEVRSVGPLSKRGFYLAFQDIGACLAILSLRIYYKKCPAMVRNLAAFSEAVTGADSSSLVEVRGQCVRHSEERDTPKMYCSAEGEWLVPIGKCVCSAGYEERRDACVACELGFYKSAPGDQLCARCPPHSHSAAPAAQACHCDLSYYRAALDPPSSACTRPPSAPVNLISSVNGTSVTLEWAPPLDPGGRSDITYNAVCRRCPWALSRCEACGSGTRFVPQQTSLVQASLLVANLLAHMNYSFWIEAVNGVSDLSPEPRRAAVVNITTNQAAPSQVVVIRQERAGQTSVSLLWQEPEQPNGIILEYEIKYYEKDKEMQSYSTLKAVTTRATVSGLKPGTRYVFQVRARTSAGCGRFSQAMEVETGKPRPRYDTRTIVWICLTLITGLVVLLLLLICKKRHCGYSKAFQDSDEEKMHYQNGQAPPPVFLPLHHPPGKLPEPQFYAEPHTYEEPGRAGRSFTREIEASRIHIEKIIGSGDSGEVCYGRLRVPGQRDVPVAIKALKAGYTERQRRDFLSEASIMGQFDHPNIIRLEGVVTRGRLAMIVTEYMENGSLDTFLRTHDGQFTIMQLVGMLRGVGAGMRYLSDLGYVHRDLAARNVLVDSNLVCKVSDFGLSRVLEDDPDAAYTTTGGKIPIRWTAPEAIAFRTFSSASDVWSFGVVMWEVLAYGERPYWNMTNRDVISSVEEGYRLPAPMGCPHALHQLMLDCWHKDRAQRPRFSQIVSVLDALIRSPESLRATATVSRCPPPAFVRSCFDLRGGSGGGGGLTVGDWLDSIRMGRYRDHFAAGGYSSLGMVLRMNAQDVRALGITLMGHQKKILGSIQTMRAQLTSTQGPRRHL

SMILES	assay	setting	quantity	result
Nc1ncc(-c2nc(N3CCOCC3)nc(N3CCOCC3)n2)c(C(F)F)n1	cell-free assay, competition with immobilised ligand	10 µM	remaining binding	100%
Cn1cncc1[C@](O)(COc1ccc(C#N)cc1-c1ccc(OC(F)(F)F)cc1)c1ccc(C#N)cc1	cell-free assay, competition with immobilised ligand	1 µM	remaining binding	72%
Cc1nn(C)cc1-c1nc2c(N3CCN(Cc4ccc(Cl)cc4)CC3)c(Cl)cnc2[nH]1	binding, competition with immobilised ligand	1 µM	remaining binding	100%
O=c1[nH]c2ccccc2n1C1CCN(Cc2ccc(-c3[nH]c4cc5ncnc5cc4nc3-c3ccccc3)cc2)CC1	cell-free assay	0.5 µM	remaining signal	106%
Cn1cc(-c2cc(F)cc(N3CCn4c(cc5c4CCCC5)C3=O)c2CO)cc(Nc2ccc(N3CCN(C4COC4)CC3)cn2)c1=O	enzyme activity, inhibitor	0.1 µM	inhibition	8%
COc1cc(Nc2ncc(F)c(Nc3ccc4c(n3)NC(=O)C(C)(C)O4)n2)cc(OC)c1OC	binding, competition with immobilised ligand	10 µM	inhibition	58%
N#CC1(c2ccccn2)CCN(Cc2cc(C(=O)O)c(=O)n3ccccc23)CC1	cell-free assay, competition with immobilised ligand	1 µM	remaining binding	100%
COc1ncccc1-c1cnn2ccc(N3CCN(C(=O)OC(C)C)CC3)nc12	binding, competition with immobilised ligand	1 µM	remaining binding	100%
Cn1cc(-c2cccc(N3CCc4c(sc5c4CC(C)(C)C5)C3=O)c2CO)cc(Nc2ccncn2)c1=O	enzyme activity, inhibitor	1 µM	inhibition	1%
CC(C)(C)c1cc(C=C(C#N)C#N)cc(Br)c1O	enzyme activity, inhibitor	0.5 µM	remaining activity	100%
COc1cc(Cl)c(C(=O)N[C@@H](CN[C@H]2CC[C@@H](N)CC2)Cc2ccc(C#N)cc2)cc1-c1ccc(CN[C@H](C)c2ccc(C)cc2)o1	enzyme activity, inhibitor	1 µM	remaining activity	107%
